Results: ChEMBL document CHEMBL1152843, “Synthesis of new series of 5,6-dihydro-4H-1,2-oxazines via hetero Diels-Alder reaction and evaluation of antimicrobial activity” (2009)
Values after ≈ are worked out from the molar mass of the structure shown.

Key:
Type in all cases: functional
[1] = tested on: Pseudomonas aeruginosa; experiment: Antibacterial activity against Pseudomonas aeruginosa MTCC 1688 at 20 ug after 24 hrs by cup diffusion method; settings: MTCC 1688, 24 h, read-out: IZ
Summary of the method: (§1)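 Agar cup diffusion. Plates of sterile medium in 9 cm dishes were seeded with 1 × 10⁵ cfu of bacteria, with the suspension adjusted to at least 1 × 10⁵ cfu/ml in nutrient broth. Compound in DMF was placed in 5 mm cups and pre-diffused for 1 h. Plates were incubated at 37 °C for 24 h and the inhibition zone measured in mm. DMF served as negative control.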

[2] = tested on: Aspergillus flavus; experiment: Antifungal activity against Aspergillus flavus after 48 hrs by cup diffusion method
[3] = tested on: Aspergillus niger; experiment: Antifungal activity against Aspergillus niger after 48 hrs by cup diffusion method
[4] = tested on: Staphylococcus aureus; experiment: Antibacterial activity against Staphylococcus aureus MTCC 737 at 20 ug after 24 hrs by cup diffusion method; settings: MTCC 737, 24 h, read-out: IZ; summary of the method: as §1
[5] = tested on: Klebsiella pneumoniae; experiment: Antibacterial activity against Klebsiella pneumoniae […] at 20 ug after 24 hrs by cup diffusion method; settings: for zone of inhibition at 20 µg/disc: read-out: IZ; summary of the method: as §1
[6] = tested on: Fusarium verticillioides; experiment: Antifungal activity against Fusarium moniliforme after 48 hrs by cup diffusion method
[7] = tested on: Fusarium verticillioides; experiment: Antifungal activity against Fusarium moniliforme at 20 ug after 48 hrs by cup diffusion method; settings: for zone of inhibition at 20 µg/disc: read-out: IZ
Summary of the method: (§2)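 Cup diffusion on 9 cm plates seeded with 1 × 10⁶ cfu of fungi, with spores adjusted to at least 1 × 10⁶ cfu/ml in potato dextrose broth. Compound in DMF was placed in 5 mm agar cups and left 1 h to diffuse. Plates were incubated at 28 °C for 48 h and the inhibition zone read in mm. DMF was the negative control.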

[8] = tested on: Aspergillus flavus; experiment: Antifungal activity against Aspergillus flavus at 20 ug after 48 hrs by cup diffusion method; settings: for zone of inhibition at 20 µg/disc: read-out: IZ; summary of the method: as §2
[9] = tested on: Staphylococcus aureus; experiment: Antibacterial activity against Staphylococcus aureus MTCC 737 after 24 hrs by cup diffusion method
[10] = tested on: Escherichia coli; experiment: Antibacterial activity against Escherichia coli MTCC 443 after 24 hrs by cup diffusion method
[11] = tested on: Fusarium oxysporum; experiment: Antifungal activity against Fusarium oxysporum at 20 ug after 48 hrs by cup diffusion method; settings: for zone of inhibition at 20 µg/disc: read-out: IZ; summary of the method: as §2
[12] = tested on: Aspergillus niger; experiment: Antifungal activity against Aspergillus niger at 20 ug after 48 hrs by cup diffusion method; settings: read-out: IZ; summary of the method: as §2
[13] = tested on: Escherichia coli; experiment: Antibacterial activity against Escherichia coli MTCC 443 at 20 ug after 24 hrs by cup diffusion method; settings: MTCC 443, 24 h, read-out: IZ; summary of the method: as §1
[14] = tested on: Pseudomonas aeruginosa; experiment: Antibacterial activity against Pseudomonas aeruginosa MTCC 1688 after 24 hrs by cup diffusion method
[15] = tested on: Klebsiella pneumoniae; experiment: Antibacterial activity against Klebsiella pneumoniae […] after 24 hrs by cup diffusion method
[16] = tested on: Fusarium oxysporum; experiment: Antifungal activity against Fusarium oxysporum after 48 hrs by cup diffusion method

`COc1ccc(C2=NOC(Cc3ccc4c(c3)OCO4)CC2)cc1` (configuration not stated) was tested, and the zone of inhibition at 20 µg/disc [1] was 31.8 mm, the MIC [2] was 40 µg/mL (≈ 123 µM) and the MIC [3] was 35 µg/mL (≈ 108 µM). It also gave a zone of inhibition at 20 µg/disc [4] of 21.7 mm, a zone of inhibition at 20 µg/disc [5] of 19.7 mm and an MIC [6] of 35 µg/mL (≈ 108 µM). The zone of inhibition at 20 µg/disc [7] was 12.8 mm, the zone of inhibition at 20 µg/disc [8] was 9.66 mm and the MIC ([9]; MTCC 737, 24 h) was 15 µg/mL (≈ 46.1 µM). The MIC ([10]; MTCC 443, 24 h) was 25 µg/mL (≈ 76.8 µM), the zone of inhibition at 20 µg/disc [11] was 16.8 mm and the zone of inhibition at 20 µg/disc [12] was 10.7 mm. The zone of inhibition at 20 µg/disc [13] was 21.8 mm, the MIC ([14]; MTCC 1688, 24 h) was 20 µg/mL (≈ 61.5 µM) and the MIC [15] was 15 µg/mL (≈ 46.1 µM). The MIC [16] was 35 µg/mL (≈ 108 µM).
For `COc1ccc(C2=NOC(C#N)CC2)cc1` (configuration not stated), the zone of inhibition at 20 µg/disc [1] was 12.2 mm, the MIC [2] was 35 µg/mL (≈ 162 µM) and the MIC [3] was 40 µg/mL (≈ 185 µM). For the same molecule, the zone of inhibition at 20 µg/disc [4] was 9.5 mm, the zone of inhibition at 20 µg/disc [5] was 6.66 mm and the MIC [6] was 35 µg/mL (≈ 162 µM). It also gave a zone of inhibition at 20 µg/disc [7] of 13.4 mm, a zone of inhibition at 20 µg/disc [8] of 8.5 mm and an MIC ([9]; MTCC 737, 24 h) of 10 µg/mL (≈ 46.2 µM). It also gave an MIC ([10]; MTCC 443, 24 h) of 25 µg/mL (≈ 116 µM), a zone of inhibition at 20 µg/disc [11] of 18.5 mm and a zone of inhibition at 20 µg/disc [12] of 9.5 mm. For the same molecule, the zone of inhibition at 20 µg/disc [13] was 10.2 mm, the MIC ([14]; MTCC 1688, 24 h) was 15 µg/mL (≈ 69.4 µM) and the MIC [15] was 15 µg/mL (≈ 69.4 µM). It also gave an MIC [16] of 30 µg/mL (≈ 139 µM).
In the case of GENTAMICIN, the inhibition zone (IZ) [5] is reported as 17.5 mm, the MIC [9] is reported as 15 µg/mL and the MIC [10] is reported as 20 µg/mL. It also gave an MIC [14] of 15 µg/mL and an MIC [15] of 15 µg/mL.
With `CCOC(=O)C1CCC(c2ccc(OC)cc2)=NO1` (configuration not stated) the zone of inhibition at 20 µg/disc [1] was 23.7 mm, the MIC [2] was 10 µg/mL (≈ 38 µM) and the MIC [3] was 15 µg/mL (≈ 57 µM). It also gave a zone of inhibition at 20 µg/disc [4] of 16.7 mm, a zone of inhibition at 20 µg/disc [5] of 14.8 mm and an MIC [6] of 20 µg/mL (≈ 76 µM). It also gave a zone of inhibition at 20 µg/disc [7] of 28 mm, a zone of inhibition at 20 µg/disc [8] of 25.5 mm and an MIC ([9]; MTCC 737, 24 h) of 20 µg/mL (≈ 76 µM). It also gave an MIC ([10]; MTCC 443, 24 h) of 35 µg/mL (≈ 133 µM), a zone of inhibition at 20 µg/disc [11] of 30.7 mm and a zone of inhibition at 20 µg/disc [12] of 24.2 mm. It also gave a zone of inhibition at 20 µg/disc [13] of 24.7 mm, an MIC ([14]; MTCC 1688, 24 h) of 20 µg/mL (≈ 76 µM) and an MIC [15] of 25 µg/mL (≈ 95 µM). It also gave an MIC [16] of 10 µg/mL (≈ 38 µM).
With `Cc1ccc(C2=NOC(C#N)CC2)cc1C` (configuration not stated) the zone of inhibition at 20 µg/disc [1] was 15.2 mm, the MIC [2] was 20 µg/mL (≈ 93.3 µM) and the MIC [3] was 20 µg/mL (≈ 93.3 µM). The zone of inhibition at 20 µg/disc [4] was 21.5 mm, the zone of inhibition at 20 µg/disc [5] was 19.8 mm and the MIC [6] was 15 µg/mL (≈ 70 µM). It also gave a zone of inhibition at 20 µg/disc [7] of 15.7 mm, a zone of inhibition at 20 µg/disc [8] of 12.2 mm and an MIC ([9]; MTCC 737, 24 h) of 10 µg/mL (≈ 46.7 µM). For the same molecule, the MIC ([10]; MTCC 443, 24 h) was 25 µg/mL (≈ 117 µM), the zone of inhibition at 20 µg/disc [11] was 21.5 mm and the zone of inhibition at 20 µg/disc [12] was 11.7 mm. The zone of inhibition at 20 µg/disc [13] was 15.5 mm, the MIC ([14]; MTCC 1688, 24 h) was 15 µg/mL (≈ 70 µM) and the MIC [15] was 15 µg/mL (≈ 70 µM). The MIC [16] was 15 µg/mL (≈ 70 µM).
Work on `COc1ccc(C2=NOC(CCl)CC2)cc1OC` (configuration not stated) yielded a zone of inhibition at 20 µg/disc [1] of 9.83 mm, an MIC [2] of 15 µg/mL (≈ 55.6 µM) and an MIC [3] of 20 µg/mL (≈ 74.1 µM). For the same molecule, the zone of inhibition at 20 µg/disc [4] was 17.8 mm, the zone of inhibition at 20 µg/disc [5] was 17 mm and the MIC [6] was 15 µg/mL (≈ 55.6 µM). The zone of inhibition at 20 µg/disc [7] was 26.5 mm, the zone of inhibition at 20 µg/disc [8] was 20.8 mm and the MIC ([9]; MTCC 737, 24 h) was 10 µg/mL (≈ 37.1 µM). It also gave an MIC ([10]; MTCC 443, 24 h) of 20 µg/mL (≈ 74.1 µM), a zone of inhibition at 20 µg/disc [11] of 28.7 mm and a zone of inhibition at 20 µg/disc [12] of 18.7 mm. The zone of inhibition at 20 µg/disc [13] was 13.8 mm, the MIC ([14]; MTCC 1688, 24 h) was 15 µg/mL (≈ 55.6 µM) and the MIC [15] was 10 µg/mL (≈ 37.1 µM). For the same molecule, the MIC [16] was 10 µg/mL (≈ 37.1 µM).
Molecule NYSTATIN has an MIC [2] of 15 µg/mL, an MIC [3] of 10 µg/mL and an MIC [6] of 15 µg/mL. For the same molecule, the inhibition zone (IZ) [7] was 15.6 mm, the inhibition zone (IZ) [8] was 13.2 mm and the inhibition zone (IZ) [11] was 16.6 mm. The MIC [16] was 20 µg/mL.
In the case of `Cc1ccc(C2=NOC(CCl)CC2)cc1C` (configuration not stated), the zone of inhibition at 20 µg/disc [1] is reported as 17.6 mm, the MIC [2] is reported as 15 µg/mL (≈ 63.1 µM) and the MIC [3] is reported as 15 µg/mL (≈ 63.1 µM). For the same molecule, the zone of inhibition at 20 µg/disc [4] was 20.7 mm, the zone of inhibition at 20 µg/disc [5] was 15.8 mm and the MIC [6] was 20 µg/mL (≈ 84.1 µM). It also gave a zone of inhibition at 20 µg/disc [7] of 11.5 mm, a zone of inhibition at 20 µg/disc [8] of 9.5 mm and an MIC ([9]; MTCC 737, 24 h) of 10 µg/mL (≈ 42.1 µM). For the same molecule, the MIC ([10]; MTCC 443, 24 h) was 20 µg/mL (≈ 84.1 µM), the zone of inhibition at 20 µg/disc [11] was 20.7 mm and the zone of inhibition at 20 µg/disc [12] was 8.5 mm. The zone of inhibition at 20 µg/disc [13] was 14.8 mm, the MIC ([14]; MTCC 1688, 24 h) was 15 µg/mL (≈ 63.1 µM) and the MIC [15] was 15 µg/mL (≈ 63.1 µM). It also gave an MIC [16] of 10 µg/mL (≈ 42.1 µM).
With `CC1(C)S[C@@H]2[C@H](NC(=O)Cc3ccccc3)C(=O)N2[C@H]1C(=O)O` [PENICILLIN G] the zone of inhibition at 20 µg/disc [1] was 0 mm, the zone of inhibition at 20 µg/disc [4] was 9.38 mm and the zone of inhibition at 20 µg/disc [5] was 0 mm. The zone of inhibition at 20 µg/disc [13] was 0 mm.
